Compound activity deposited in PubChem BioAssay by The Scripps Research Institute Molecular Screening Center.
OXTR potentiator: potentiates the human oxytocin receptor response. CHO-OTR cells, Fluo-8 calcium fluorescence, potentiator mode; 0% = oxytocin EC15, 100% = EC100. activation, % at 3 µM. hit rate 0.061% among 320,000. AID 2445;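 active means activation above that plate's cutoff, the mean activation of tested compounds plus 3 SD, cut at about 6.6% in these data, passing the limit was not always enough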;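 further: 100% uses oxytocin at 75 nM as the full agonist control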
Target sequence (P30559 whole entry, looked up): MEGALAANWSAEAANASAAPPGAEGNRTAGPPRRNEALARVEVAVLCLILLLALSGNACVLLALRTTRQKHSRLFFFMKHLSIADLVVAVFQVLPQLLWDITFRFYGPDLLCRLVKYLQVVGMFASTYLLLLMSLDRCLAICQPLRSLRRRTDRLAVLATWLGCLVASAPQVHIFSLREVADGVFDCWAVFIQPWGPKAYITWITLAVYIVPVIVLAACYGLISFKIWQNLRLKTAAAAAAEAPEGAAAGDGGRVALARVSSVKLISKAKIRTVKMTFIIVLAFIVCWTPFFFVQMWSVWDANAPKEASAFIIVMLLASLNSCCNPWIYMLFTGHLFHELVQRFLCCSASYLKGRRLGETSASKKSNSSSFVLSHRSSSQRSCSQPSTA
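Replication – single well per compound, singlicate · Assay system – CHO cell line stably expressing human OTR · Timing – 6 min pre-incubation, 100 s read · Measure – normalized max/min fluorescence ratio, % activation · Doses – 3.0 µM, one dose · Detection – Fluo-8 calcium dye fluorescence · Probe or stimulus – oxytocin near EC15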
V1aR counter: activates human V1a receptor in oxytocin agonist counter-screen; P37288; CHO-V1R cells, Fluo-8 calcium fluorescence, agonist mode; 0% DMSO, 100% 3 nM vasopressin; activation, % at 3 µM; hit rate 0.25% among 320,000;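 active means activation above the mean activation of all tested compounds plus 3 SD, per screening run, cut at about 20% in these data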;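 further: signal is peak over basal fluorescence ratio across a 100 second FLIPR read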
Target sequence (P37288 whole entry, looked up): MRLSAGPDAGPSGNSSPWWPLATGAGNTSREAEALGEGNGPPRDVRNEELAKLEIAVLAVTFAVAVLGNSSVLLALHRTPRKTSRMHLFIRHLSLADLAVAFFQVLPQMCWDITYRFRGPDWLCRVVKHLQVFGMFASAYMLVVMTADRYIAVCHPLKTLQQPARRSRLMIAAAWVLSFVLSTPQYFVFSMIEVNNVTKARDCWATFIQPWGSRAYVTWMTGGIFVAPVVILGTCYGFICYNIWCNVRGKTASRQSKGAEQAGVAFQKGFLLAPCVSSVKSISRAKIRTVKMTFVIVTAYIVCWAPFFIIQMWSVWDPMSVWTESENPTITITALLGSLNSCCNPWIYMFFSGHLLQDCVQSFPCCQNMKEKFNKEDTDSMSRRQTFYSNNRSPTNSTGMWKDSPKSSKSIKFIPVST
OXTR agonist: human OXTR agonism | activation, % at 3 µM | P30559 | CHO-OTR cells, Fluo-8 calcium fluorescence; normalized: DMSO 0%, oxytocin 100% | hit rate 0.32% among 320,000;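 active means activation above the mean of all tested compounds plus 3 SD, cutoff set per screening run, cut at about 20% in these data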;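 further: peak over basal fluorescence ratio from a 100 s FLIPR kinetic read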
TAAR1 antagonist: antagonists of human TAAR1 | hit rate 1.5% among 360,000 | AID 624466 | inhibition, % at 3 µM | CHO RD-HGA16 TAAR1, Fluo-8 calcium fluorescence, antagonist;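 active means inhibition above a per-plate cutoff, the mean inhibition of test compounds on that plate plus 3 SD, cut at about 49% in these data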;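 further: 0% = DMSO plus EC80 beta-PEA response and 100% = DMSO alone without agonist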
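Test system: CHO RD-HGA16 cells bearing hTAAR1 | Reagent: β-PEA, EC80 | Compound dosing: 3 µM, single point | Schedule: Dye loading 75 min at 37 °C, then 30 min room temperature | Signal: Calcium fluorescence with Fluo-8 | Evaluation: Percent inhibition of PEA-evoked calcium signal, max/basal emission ratio | Control set: DMSO-only wells and EC80 β-PEA-stimulated wells | Repeats: Singlicate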
TAAR1 ag: agonists of human TAAR1; hit rate 0.99% among 360,000; AID 624467; activation, % at 3 µM; CHO RD-HGA16 TAAR1, Fluo-8 calcium fluorescence; vehicle wells 0%, saturating PEA agonist 100%;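 active means activation above the mean activation of all test compounds in the run plus 3 SD, cut at about 38% in these data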
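Assay system – CHO-derived RD-HGA16 cells with stable Gα16 and human TAAR1 · Compound dosing – one-point dosing at 3 µM (nominal) · Incubation – 17-24 h seeding, 75 min 37 °C dye, 30 min RT · Measured by – kinetic Fluo-8 calcium fluorescence · Control set – DMSO vehicle as 0%, PEA at EC100 as 100% · Repeats – single well for each compound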
OXTR pot cf: confirmation of human oxytocin receptor potentiators. shares compounds with OXTR potentiator. CHO-OTR cells, Fluo-8 calcium fluorescence, potentiation; scaled from low-dose to maximal oxytocin. activation, % at 3 µM. 180 tested, under 10 active. AID 434985;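 active means mean percent activation over triplicates above a cutoff set from solvent-only control plates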;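 further: compounds tested in the presence of an EC15 dose of oxytocin; 0% = EC15 oxytocin with DMSO and 100% = EC100 oxytocin with DMSO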
V1aR agonist cf: confirmation of human vasopressin V1a receptor agonists; hit rate 20% among 180; AID 434964; CHO-V1R cells, Fluo-8 calcium fluorescence, agonist; activation, % at 3 µM; shares compounds with V1aR counter;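 active means average activation exceeds primary screen hit cutoff, cut at about 21% in these data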;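 further: peak over basal fluorescence ratio during a 100 s FLIPR read; 0% = DMSO only wells and 100% = 3 nM vasopressin wells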
OXTR counter: OXTR agonism, counter-screen for V1R agonists | CHO-OTR cells, Fluo-8 calcium fluorescence, agonist | activation, % at 3 µM | shares compounds with V1aR counter | hit rate 10% among 180 | AID 434969;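 active means mean activation over three repeats above the cutoff from the earlier oxytocin receptor agonist screen, cut at about 20% in these data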;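 further: peak over minimum fluorescence ratio within a 100 second FLIPR read; 0% = DMSO only wells and 100% = oxytocin high control wells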
TAAR1 ag conf: human TAAR1 agonism, confirmed | CHO RD-HGA16 TAAR1, Fluo-8 calcium fluorescence; scaled: DMSO 0%, maximal phenethylamine 100% | shares compounds with TAAR1 ag | hit rate 82% among 2,400 | activation, % at 3 µM;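 active means activation above a cutoff set at the run's mean compound activation plus 3 SD, cut at about 39% in these data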
Ga16 nonsel ag: nonselective agonism, TAAR1 counter-screen | shares compounds with TAAR1 ag | CHO-Ga16 parental, Fluo-8 calcium fluorescence; normalized to maximal ATP response, DMSO zero | activation, % at 3 µM | hit rate 50% among 2,400 | AID 651787;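 active means activation above the run cutoff, the mean activation over all tested wells plus 3 SD, cut at about 12% in these data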;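 further: 0% = DMSO wells and 100% = maximal ATP response on the peak over basal ratio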
TAAR1 desens: human TAAR1 agonist that also desensitizes the receptor; inhibition, % at 3 µM; shares compounds with TAAR1 ag; hit rate 46% among 2,400; CHO RD-HGA16 hTAAR1, Fluo-8 calcium, beta-PEA response inhibition;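 active means inhibition above the run cutoff, the mean inhibition of all test compounds plus 3 SD, cut at about 49% in these data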;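 further: beta-PEA stimulus applied at its EC80; loss of beta-PEA calcium signal after compound pretreatment read as receptor desensitization; 0% = DMSO with beta-PEA at EC80 and 100% = DMSO alone without agonist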
Ga16 antag count: counter-screen for TAAR1 agonists: nonselective Ga16 antagonists; inhibition, % at 3 µM; CHO-Ga16 ATP-induced calcium, Fluo-8 fluorescence; AID 651952; shares compounds with TAAR1 ag; hit rate 39% among 2,400;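 active means inhibition above the plate's mean compound inhibition plus 3 SD, computed per plate, cut at about 22% in these data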;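 further: 0% = EC80 ATP with DMSO and 100% = DMSO wells without ATP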
An asterisk follows results filed as active; . = no result shown. Sampled rows, rich in hits. Any-hit rate of the full collection: about 2.3%.

SMILES	OXTR potentiator	V1aR counter	OXTR agonist	TAAR1 antagonist	TAAR1 ag	OXTR pot cf	others
COc1ccc([N+](=O)[O-])cc1-n1cccc1	13*	0	0	-11	-1	-7
O=S1(=O)C=C(Sc2ccc(Cl)cc2)c2ccccc2C1Cc1ccc(F)cc1 (stereo not drawn)	.	.	.	7	0	.
CCOC(=O)[C@@H]1CSCCS(=O)(=O)N1Cc1ccc(C(F)(F)F)cc1	.	.	.	7	-1	.
COC(=O)[C@]12C[C@H](CC(=O)NCc3ccc(C)o3)C(=O)N(CCC3=CCCCC3)C1=C[C@H](COCc1ccccc1)O[C@@H]2C	.	.	.	-23	0	.
CCOC(=O)C(Cc1ccc(NC(=O)/C(=C/c2ccccc2)NC(=O)c2ccccc2)cc1)N1C(=O)c2ccccc2C1=O (stereo not drawn)	1	2	4	13	7	.
Fc1ccc(CSc2ccc3nnc(-c4cccs4)n3n2)cc1	-10	24*	-1	-5	3	.	V1aR agonist cf=1;OXTR counter=0
CCNc1nc(NC(C)C)nc(N(C)C#N)n1	13*	1	-1	6	2	3
COC(=O)c1cc(S(=O)(=O)N2CCCCC2C)c[nH]1 (stereo not drawn)	11*	1	0	-26	2	-8
C=CC[C@@H](Cc1ccc(F)cc1)C(=O)OC[C@H]1CCCN1C(=O)[C@@H](CC=C)CC(=O)N[C@@H](CO)Cc1ccccc1	-8	2	2	16	10	.
O=c1cc(-c2c(F)c(F)c(F)c(F)c2F)oc2c(F)c(F)c(F)c(F)c12	19*	-1	-2	.	.	11*
CCOc1ccc(CCNC(=O)COC(=O)c2cc(OC)cc(OC)c2)cc1OCC	9.8*	-1	-2	-14	-2	-3
O=C(CSc1ncnc2sc3c(c12)CCC3)NCC1CCCO1 (stereo not drawn)	20*	2	-1	-23	1	-3
CCCN(CCC)CCNC(=O)CCC(=O)Nc1ccc2nc(N3CCN(C)CC3)cc(C)c2c1	12*	1	0	-10	5	-1
O=C(O)C(Cc1ccccc1)N1C(=O)C2C3CCC(C3)C2C1=O (stereo not drawn)	.	.	.	-15	5	.
Cn1c(=O)c2c(nc(Br)n2CC(=O)C23CC4CC(CC(C4)C2)C3)n(C)c1=O	10*	0	-1	30	18	-4
O=C(Nn1c(C2CCC2)nc2ccccc2c1=O)C1CCC1	13*	-1	-2	4	11	-8
Cc1nnc(NC(=O)c2cc(-c3ccncc3)nc3c(C)cccc23)s1	15*	-1	-1	-29	0	5
c1ccc(CCN2CN(CCCN3CCOCC3)c3nc4ccccc4n3C2)cc1	-1	0	0	.	.	.	Ga16 nonsel ag=0;Ga16 antag count=11
O=C(Nc1ccc(F)c(Cl)c1)C1CCCC1	5	1	-2	-13	0	.
O=C(O)c1ccc(-c2nnn(Cc3ccccc3F)n2)cc1	7.6*	2	2	-22	-4	-4
COc1ccc(NC(=O)CSCC(=O)N2CCN(c3cccc(C(F)(F)F)c3)CC2)cc1	-9	6	5	-15	0	.
O=C(COC(=O)c1ccc(O)cc1)Nc1ccc2c(c1)OCCO2	-6	0	0	1	19	.
COCCOc1ccc(C(F)(F)F)cc1NC(=O)c1ccccc1	14*	-1	-2	11	3	-2
Cc1ccc(-c2cc(NC(=O)Cc3c(C)[nH]c4ccccc34)ccc2Nc2cccnc2)cc1	.	.	.	-7	-1	.
CCN(CC(=O)Nc1c(F)cccc1F)C(=O)c1ccc2ccccc2n1	4	0	0	-9	0	.
SMILES	OXTR potentiator	V1aR counter	OXTR agonist	TAAR1 antagonist	TAAR1 ag	OXTR pot cf	others
Cc1cccnc1Nc1ncnc(N)c1[N+](=O)[O-]	11*	1	1	-8	1	-4
O=C(COc1ncnc2ccc(Br)cc12)NC1CCCC1	13*	0	1	-10	4	-6
S=c1[nH]nc(-c2ccncc2)n1/N=C/c1cn(-c2ccccc2)nc1-c1ccccc1	20*	1	0	12	82*	7.5*	TAAR1 ag conf=76*;Ga16 nonsel ag=17*;TAAR1 desens=61*;Ga16 antag count=14
O=C(Cn1ncc2ccccc21)N1CCc2ccccc21	12*	0	-1	-13	1	-6
COc1cccc(C(=O)Nc2cccc3c2ccc2cccn23)c1	-4	0	-2	-5	0	.
O=C(C(=O)N1CCN(C(=O)c2cccs2)CC1)c1cccc(C(F)(F)F)c1	.	.	.	-16	1	.
O=C1N[C@@H](Cc2ccccc2)COC(=O)[C@H](Cc2ccc(F)cc2)C/C=C\C[C@@H]1CC(=O)N(CCO)Cc1ccccc1	-5	-1	-2	25	12	.
COc1ccc(S(=O)(=O)N2CCCCCC2)cc1C(=O)N1CCN(C(C)=O)CC1	.	.	.	-15	1	.
CCOc1ccc(-c2c(C(=O)N/N=C/c3ccc(Cl)cc3)nnn2-c2nonc2N)cc1	23*	11	7	26	107*	11*	TAAR1 ag conf=113*;Ga16 nonsel ag=70*;TAAR1 desens=45;Ga16 antag count=13
COc1ccc(-c2nnc(SCC(=O)Nc3cc(S(=O)(=O)N4CCCCC4)ccc3Cl)n2N)cc1	-1	1	1	-9	-4	.
C[C@H]1[C@@H]2C[C@@]3(O[C@H](c4ccccn4)N=C3C[C@@H]1c1ccccc1)N(Cc1ccncc1)C2=O	.	.	.	-2	5	.
Cc1ccc(-n2nc(C(=O)c3ccccc3)n3c(=O)c(Cc4ccccc4)nnc23)cc1	9.9*	-2	-1	-1	8	0
CCc1ccc(NC(=O)Cc2ccc(NC3=NC4CS(=O)(=O)CC4S3)cc2)cc1 (stereo not drawn)	8.3*	0	0	-33	5	-4
